SMILES strings stand for the structures. ≈ marks a conversion by molar mass, not a printed value. Calls of active or inactive are those of the source. No cut-off for these calls is given here.

Data set [1] can be described thus: Therapeutic index, ratio of MCC50 for human HeLa cells to MIC for inhibition of flavodoxin in metronidazole-resistant Helicobacter pylori isolate 2 assessed as reduction in bacterial growth. The class given is toxicity. The conditions noted are these: read-out: TI. In outline:
(§1)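 TI is MCC50/MIC. For MCC50, HeLa cells (30 000/well, DMEM with 10% FBS) were exposed to compound at 25–1000 μM final. Viability by XTT at 450/650 nm; MCC50 is the concentration giving 50% lysis from viability curves. Run twice in triplicate.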

Data set [2] is described as follows: Therapeutic index, ratio of MCC50 for human HeLa cells to MIC for inhibition of flavodoxin in rifampicin-resistant Helicobacter pylori isolate 5 assessed as reduction in bacterial growth. The format is toxicity. The settings on record: read-out: TI. In outline: as §1
The next data set concerns Escherichia coli. Kind of data set: Effect on growth of Escherichia coli DH5[alpha] after 48 hrs by resazurin-dye based microdilution assay. The format is organism-based. Background: Resazurin is reduced to fluorescent resorufin, in cell work by metabolically active cells.
A short description of data set [3]: Therapeutic index, ratio of MCC50 for human HeLa cells to MIC for inhibition of flavodoxin in metronidazole-resistant Helicobacter pylori isolate 1 assessed as reduction in bacterial growth. The class given is toxicity. The conditions noted are these: read-out: TI. In outline: as §1
A further data set concerns Staphylococcus aureus. In words: Effect on growth of Staphylococcus aureus ATCC 1228 after 48 hrs by resazurin-dye based microdilution assay. The format is organism-based.
Data set [4] in a line: Therapeutic index, ratio of MCC50 for human HeLa cells to MIC for inhibition of flavodoxin in Mnz-resistant Helicobacter pylori NCTC 11637 ATCC 43504 assessed as reduction in bacterial growth. The class given is toxicity. The conditions noted are these: read-out: TI. The method in brief:
as §1

Data set [5] can be described thus: Therapeutic index, ratio of MCC50 for human HeLa cells to MIC for inhibition of flavodoxin in Helicobacter pylori ATCC 700392 26695 assessed as reduction in bacterial growth. The class given is toxicity. The settings on record: HeLa cells versus Helicobacter pylori ATCC 700392 26695, read-out: TI. In outline:
as §1

Data set [6] concerns the target T1, Flavodoxin (Helicobacter pylori (strain ATCC 700392 / 26695) (Campylobacter pylori)) (UniProt O25776).
T1 sequence (whole entry): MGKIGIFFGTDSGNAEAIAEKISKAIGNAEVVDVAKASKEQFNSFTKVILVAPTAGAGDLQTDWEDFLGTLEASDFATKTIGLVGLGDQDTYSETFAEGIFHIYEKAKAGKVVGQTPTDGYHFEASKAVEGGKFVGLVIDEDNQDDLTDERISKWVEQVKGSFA
Kind of data set: Inhibition of flavodoxin in Mnz-resistant Helicobacter pylori NCTC 11637 ATCC 43504 assessed as reduction in bacterial growth measured after 48 hrs by resazurin staining-based microdilution method. The settings on record: Helicobacter pylori NCTC 11637 = CCUG 17874 = ATCC 43504. In outline:
(§2)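 Broth microdilution in brain heart infusion with 4% FBS. Inoculum diluted to OD600 0.01. Two-fold dilutions from a DMSO stock cover 64–0.031 μg/mL, with DMSO ≤1% v/v. Incubated 48 h at 37 °C under microaerophilic conditions. MIC is the lowest concentration giving complete growth inhibition, read by resazurin colour change and confirmed by spotting on blood agar. Run twice in triplicate.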

Data set [7] has as its target T1, Flavodoxin (Helicobacter pylori (strain ATCC 700392 / 26695) (Campylobacter pylori)). In words: Inhibition of flavodoxin in Helicobacter pylori SS1 assessed as reduction in bacterial growth measured after 48 hrs by resazurin staining-based microdilution method. In outline:
as §2

Data set [8] in a line: Therapeutic index, ratio of MCC50 for human HeLa cells to MIC for inhibition of flavodoxin in clarithromycin/metronidazole-resistant Helicobacter pylori isolate 6 assessed as reduction in bacterial growth. The format is toxicity. The conditions noted are these: read-out: TI. In outline:
as §1

The target of data set [9] is T1, Flavodoxin (Helicobacter pylori (strain ATCC 700392 / 26695) (Campylobacter pylori)). In words: Binding affinity to Helicobacter pylori flavodoxin by thermal upshift assay.
The target is the same in data set [10]. In words: Inhibition of flavodoxin in Helicobacter pylori ATCC 700392 26695 assessed as reduction in bacterial growth measured after 48 hrs by resazurin staining-based microdilution method. The settings on record: Helicobacter pylori 26695. The method in brief:
as §2

Data set [11] can be described thus: Therapeutic index, ratio of MCC50 for human HeLa cells to MIC for inhibition of flavodoxin in clarithromycin/metronidazole-resistant Helicobacter pylori isolate 4 assessed as reduction in bacterial growth. The format is toxicity. The conditions noted are these: read-out: TI. In outline: as §1
Data set [12] addresses T1, Flavodoxin (Helicobacter pylori (strain ATCC 700392 / 26695) (Campylobacter pylori)). In words: Binding affinity to Helicobacter pylori flavodoxin by isothermal titration calorimetric method.
Data set [13] is described as follows: Cytotoxicity against human HeLa cells assessed as reduction in cell viability by XTT assay. The class given is cell-based. The settings on record: read-out: MCC50. The method in brief: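 HeLa cells grown in DMEM with 10% FBS, penicillin and streptomycin at 37 °C, 5% CO2; 30 000 cells/well. XTT viability read at 450 and 650 nm. MCC50 (50% lysis) came from viability-versus-concentration curves. Two experiments, each in triplicate.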
In general terms: Tetrazolium assays rely on reduction of a dye to a coloured formazan, in cell work by metabolically active cells.

A short description of data set [14]: Therapeutic index, ratio of MCC50 for human HeLa cells to MIC for inhibition of flavodoxin in Helicobacter pylori SS1 assessed as reduction in bacterial growth. The format is toxicity. The conditions noted are these: HeLa cells versus Helicobacter pylori SS1, read-out: TI. In outline:
as §1

The nature of data set [15]: Therapeutic index, ratio of MCC50 for human HeLa cells to MIC for inhibition of flavodoxin in metronidazole-resistant Helicobacter pylori isolate 3 assessed as reduction in bacterial growth. The class given is toxicity. The conditions noted are these: read-out: TI. In outline:
as §1

For `O/N=C/Cc1cc(C(F)(F)F)cc(C(F)(F)F)c1`, the selectivity ratio in data set [1] was 4.2; in data set [2], 4.2; in data set [3] it was 4.2; in data set [4], above 8.5; in data set [5], above 4.2; in data set [8] it was 4.2. The selectivity ratio was 34 in data set [11], above 2.1 in data set [14] and 4.2 in [15]. Also, the Activity result in the data set on Escherichia coli and with Staphylococcus aureus was “Non-Toxic” each time. For the same compound, the MIC in [6] stood at 59 µM (≈ 16 µg/mL); in data set [7], 236 µM (≈ 64 µg/mL); in [10], 118 µM (≈ 32 µg/mL). For the same compound, the outcome in data set [9] and in [12] was Active. For the same compound, the CC50 in [13] was above 0.5 mM.

Regarding `Cc1ncc([N+](=O)[O-])n1CCO` [METRONIDAZOLE], the Activity result in the data set with Escherichia coli and in the data set on Staphylococcus aureus was “Non-Toxic” each time. The selectivity ratio in data set [4] was above 5.3; in data set [5], above 83; in data set [14], above 345. In addition, the MIC in data set [6] is 187 µM (≈ 32 µg/mL); in [7], 2.9 µM (≈ 0.496 µg/mL); in data set [10] it was 12 µM (≈ 2.05 µg/mL). Moreover, the result in [9] and in data set [12] was Active. For the same compound, the CC50 in [13] was above 1 mM.

In the case of `COc1ccc(CS(=O)(=O)c2ccc(N)c3nonc23)cc1`, the selectivity ratio in [1] was 10; in data set [2], 10; in data set [3] it was 10; in data set [4], above 10; in data set [5] it was above 10; in data set [8] it was 10. Further, the selectivity ratio in [11] was 20; in data set [14], above 10; in [15], 20. Besides, the Activity result in the data set with Escherichia coli and in the data set on Staphylococcus aureus was “Non-Toxic” in each case. The MIC in [6], in data set [7] and in data set [10] was 100 µM (≈ 31.9 µg/mL) in each case. The result in [9] and in data set [12] was Active. Further, in data set [13], the CC50 was above 1 mM.

Consider `COc1ccc(C[S+]([O-])c2ccc([N+](=O)[O-])c3nonc23)cc1` (centres undefined), for which the Activity entry in the data set with Escherichia coli and in the data set with Staphylococcus aureus was “Non-Toxic” in each case. Further, the selectivity ratio in data set [4] worked out at 30; in data set [5], 30; in data set [14], 15. In addition, the MIC stood at 6 µM (≈ 2 µg/mL) in [6], 12 µM (≈ 4 µg/mL) in data set [7] and 6 µM (≈ 2 µg/mL) in data set [10]. Moreover, the result in data set [9] and in [12] was Active. For the same compound, the CC50 in data set [13] stood at 0.179 mM.

With `O=[N+]([O-])C1=Cc2cc(Cl)cc(Cl)c2OC1c1ccc(F)cc1` (centres undefined), the MIC in [6], in [7] and in [10] was 0.37 µM (≈ 0.126 µg/mL) throughout. Moreover, the outcome in [9] and in data set [12] was Active.

As to `ONCCc1ccccc1`, the Activity result in the data set on Escherichia coli and in the data set on Staphylococcus aureus was “Non-Toxic” each time. Besides, the MIC in data set [6], in data set [7] and in data set [10] was above 233 µM each time. In addition, the result in data set [9] and in data set [12] was Active. The CC50 in data set [13] is above 1 mM.

With `Cc1ncc(N)n1CCO`, the Activity result with Escherichia coli and with Staphylococcus aureus was “Non-Toxic” each time. Further, the selectivity ratio was above 4.4 in data set [4] and above 2.2 in data set [5]. Further, the MIC in [6] is 227 µM (≈ 32 µg/mL); in data set [7], above 453 µM; in [10], 453 µM (≈ 64 µg/mL). Further, the result in data set [9] and in data set [12] was Active. The CC50 in data set [13] was above 1 mM.
